Measured values taken from ChEMBL document CHEMBL1156937, “3'-[4-Aryl-(1,2,3-triazol-1-yl)]-3'-deoxythymidine analogues as potent and selective inhibitors of human mitochondrial thymidine kinase” (J Med Chem, 2010).

Assays:
[1] = biological target: T1, Thymidine kinase 2, mitochondrial (Homo sapiens, UniProt O00142); assay: Inhibition of thymidine kinase 2
T1 sequence (O00142 whole entry): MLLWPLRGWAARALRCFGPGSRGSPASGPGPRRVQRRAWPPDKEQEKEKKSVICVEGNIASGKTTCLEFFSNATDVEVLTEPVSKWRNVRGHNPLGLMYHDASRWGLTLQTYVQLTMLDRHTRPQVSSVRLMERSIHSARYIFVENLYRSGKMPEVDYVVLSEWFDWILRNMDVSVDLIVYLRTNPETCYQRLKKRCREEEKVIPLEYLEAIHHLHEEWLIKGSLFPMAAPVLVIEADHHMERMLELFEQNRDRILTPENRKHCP

[2] = biological target: T2, Thymidine kinase (Human alphaherpesvirus 1, UniProt Q9QNF7); assay: Inhibition of HSV1 thymidine kinase assessed as inhibition of [methyl-3H]dThd phosphorylation after 30 mins by scintillation counting
T2 sequence (Q9QNF7 whole entry): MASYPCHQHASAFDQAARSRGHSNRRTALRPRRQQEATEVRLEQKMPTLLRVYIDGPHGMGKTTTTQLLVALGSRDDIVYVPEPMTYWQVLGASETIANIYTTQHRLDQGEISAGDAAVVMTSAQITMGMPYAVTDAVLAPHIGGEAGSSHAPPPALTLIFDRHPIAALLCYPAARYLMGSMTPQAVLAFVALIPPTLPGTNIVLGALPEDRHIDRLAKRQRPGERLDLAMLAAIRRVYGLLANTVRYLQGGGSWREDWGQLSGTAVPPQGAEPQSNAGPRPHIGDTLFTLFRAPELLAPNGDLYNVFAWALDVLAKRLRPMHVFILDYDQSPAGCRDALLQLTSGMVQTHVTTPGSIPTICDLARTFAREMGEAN
Method in brief: (§1)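 Recombinant enzyme in 50 mM Tris/HCl pH 8.0, 2.5 mM MgCl2, 10 mM DTT, 0.5 mM CHAPS, 3 mg/mL BSA, 2.5 mM ATP and 1 μM [methyl-3H]dThd. Inhibitor at 5-fold dilutions; 37 °C for 30 min, within the linear range. Reaction spotted on DE-81 filter disks, which were washed in 1 mM ammonium formate, water and ethanol. Radioactivity counted by scintillation. IC50 is the concentration halving dThd phosphorylation.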

[3] = biological target: T3, Thymidine kinase, cytosolic (Homo sapiens, UniProt P04183); assay: Inhibition of human recombinant cytosolic thymidine kinase 1 assessed as inhibition of [methyl-3H]dThd phosphorylation after 30 mins by scintillation counting; method in brief: as §1
T3 sequence (P04183 whole entry): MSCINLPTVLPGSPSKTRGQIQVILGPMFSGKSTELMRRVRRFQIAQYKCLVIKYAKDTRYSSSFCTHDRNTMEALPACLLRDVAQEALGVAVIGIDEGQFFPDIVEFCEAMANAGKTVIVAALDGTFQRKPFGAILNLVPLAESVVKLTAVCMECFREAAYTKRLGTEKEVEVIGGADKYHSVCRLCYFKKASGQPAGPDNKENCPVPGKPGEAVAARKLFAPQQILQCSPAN

[4] = biological target: T1, Thymidine kinase 2, mitochondrial; assay: Inhibition of human recombinant mitochondrial thymidine kinase 2 assessed as inhibition of [methyl-3H]dThd phosphorylation after 30 mins by scintillation counting; method in brief: as §1
[5] = Inhibition of Varicella zoster virus thymidine kinase assessed as inhibition of [methyl-3H]dThd phosphorylation after 30 mins by scintillation counting; parameters: species or system Human alphaherpesvirus 3; method in brief: as §1
[6] = biological target: T4, Deoxynucleoside kinase (Drosophila melanogaster, UniProt Q9XZT6); assay: Inhibition of Drosophila melanogaster multifunctional deoxynucleoside kinase assessed as inhibition of [methyl-3H]dThd phosphorylation after 30 mins by scintillation counting; method in brief: as §1
T4 sequence (Q9XZT6 whole entry): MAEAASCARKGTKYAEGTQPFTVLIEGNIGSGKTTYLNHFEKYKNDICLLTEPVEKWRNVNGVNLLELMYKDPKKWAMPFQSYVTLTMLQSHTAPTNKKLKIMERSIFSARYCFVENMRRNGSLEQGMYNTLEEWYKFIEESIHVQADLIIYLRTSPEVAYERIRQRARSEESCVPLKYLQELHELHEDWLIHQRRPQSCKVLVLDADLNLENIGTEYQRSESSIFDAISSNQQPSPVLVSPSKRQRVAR

[7] = species: Homo sapiens; assay: Selectivity ratio of IC50 for human recombinant cytosolic thymidine kinase 1 to IC50 for human recombinant mitochondrial thymidine kinase 2
[8] = biological target: T1, Thymidine kinase 2, mitochondrial; assay: Competitive inhibition of human recombinant mitochondrial thymidine kinase 2 using ATP as substrate by Lineweaver-Burke plotting; settings: in the assay text read “using thymidine as substrate” for “using ATP as substrate”
Method in brief: (§2)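 Purified recombinant TK-2 in the same radiometric filter-binding assay. For dThd-varied kinetics, dThd was 0.4–5 μM with ATP saturating at 2.5 mM. For ATP-varied kinetics, ATP was 5–100 μM with dThd saturating at 20 μM. Km, Ki and inhibition mode were derived from Lineweaver-Burk plots.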

[9] = biological target: T1, Thymidine kinase 2, mitochondrial; assay: Uncompetitive inhibition of human recombinant mitochondrial thymidine kinase 2 using thymidine as substrate by Lineweaver-Burke plotting; settings: in the assay text read “using ATP as substrate” for “using thymidine as substrate”; method in brief: as §2

SMILES	Ki [1] [µM]	IC50 [2] [µM]	IC50 [3] [µM]	IC50 [4] [µM]	IC50 [5] [µM]	IC50 [6] [µM]	Ratio IC50 [7]	Ki [8] [µM]	Ki [9] [µM]	IC50 [1] [µM]
CCCCCC(=O)N[C@H]1C[C@H](n2cc(C)c(=O)[nH]c2=O)O[C@@H]1CO	0.15									
O=c1[nH]c(=O)n([C@@H]2O[C@H](CO)[C@@H](O)C2O)cc1/C=C/Br (single isomer, unassigned) [SORIVUDINE]	10.4									
Cc1cn([C@H]2C[C@H](n3cc(CC4CCCC4)nn3)[C@@H](CO)O2)c(=O)[nH]c1=O		48	177	0.15	3.1	3				
O=c1[nH]c(=O)n([C@H]2C[C@H](n3cc(-c4ccccc4)nn3)[C@@H](CO)O2)cc1/C=C/Br		36	> 500	0.25	3.7	2.9				
Cc1cn([C@H]2C[C@H](n3nncc3-c3ccccc3)[C@@H](CO)O2)c(=O)[nH]c1=O		445	≥ 500	1.1	19	17				
Cc1cn([C@H]2C[C@H](n3ccnn3)[C@@H](CO)O2)c(=O)[nH]c1=O		212	≥ 500	4.7	15	40				
Cc1cn([C@H]2C[C@H](n3cc(-c4ccc(Cl)c(Cl)c4)nn3)[C@@H](CO)O2)c(=O)[nH]c1=O		30	75	0.042	2.7	0.99				
Cc1cn([C@H]2C[C@H](n3nncc3-c3ccc(Cl)cc3)[C@@H](CO)O2)c(=O)[nH]c1=O		392	109	4		30				
O=c1[nH]c(=O)n([C@H]2C[C@H](n3cc(-c4ccc(Cl)cc4)nn3)[C@@H](CO)O2)cc1/C=C/Br		4.5	> 500	0.036	1.7	0.46	> 14000	0.012	0.41	
CNC(=O)c1ccc(C(OCCCCCCCCn2cc(C)c(=O)[nH]c2=O)(c2ccccc2)c2ccccc2)cc1										0.4
Cc1cn([C@H]2C[C@H](n3cc(-c4ccccc4)nn3)[C@@H](CO)O2)c(=O)[nH]c1=O		28	54	0.32	2.5	2.2				
CCCCc1cn([C@H]2C[C@H](n3cc(C)c(=O)[nH]c3=O)O[C@@H]2CO)nn1		95	366	0.23	4.3	4.1				
Cc1cn([C@H]2C[C@H](n3cc(-c4ccccn4)nn3)[C@@H](CO)O2)c(=O)[nH]c1=O		46	316	1.3	3.1	3.8				
Cc1cn([C@H]2C[C@H](NC(=S)Nc3ccc(Cl)c(C(F)(F)F)c3)[C@@H](COC(c3ccccc3)(c3ccccc3)c3ccccc3)O2)c(=O)[nH]c1=O		> 500	> 500	> 500	> 500	> 500				
Cc1cn([C@H]2C[C@H](n3cc(-c4ccc(Cl)cc4)nn3)[C@@H](CO)O2)c(=O)[nH]c1=O		27	71	0.046	3.3	1.8				
Cc1cn([C@H]2C[C@H](n3cc(Cc4ccccc4)nn3)[C@@H](CO)O2)c(=O)[nH]c1=O		158	318	0.3	6.4	3.9				
Cc1cn([C@H]2C[C@H](NC(=S)Nc3ccc(Cl)c(C(F)(F)F)c3)[C@@H](CO)O2)c(=O)[nH]c1=O			316	0.15			2100			
